An excerpt weighted towards active compounds, which were near 4.1% of everything screened.
KCNK9 block: KCNK9 potassium channel inhibitors, primary screen, HEK293 cells, thallium flux; hit rate 1.2% among 310,000; AID 488922, 2010; B-score at 10 µM; FluxOR thallium flux fluorescence; hits give low values; Potassium channel subfamily K member 9 (Homo sapiens), Q9NPC2;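 active = ratio B-score over 3 SD below the library mean, with starting fluorescence within 5 SD of its mean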;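 note: negative B-score means less thallium flux so channel inhibition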
KCNQ1 block: inhibitors of human KCNQ1 channel, primary screen, cell-based, thallium flux, high-throughput. CHO-K1 KCNQ1, FluxOR thallium flux fluorescence; hits give high values. B-score at 10 µM. Potassium voltage-gated channel subfamily KQT member 1 (Homo sapiens), P51787. hit rate 1.3% among 310,000;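 active = compounds whose thallium flux B-score, printed positive for inhibition, exceeds three library SD while starting fluorescence stays within three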;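 note: channel opened by potassium depolarization with thallium stimulus after 20 min compound exposure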
KCNQ1 pot: potentiators or activators of KCNQ1 channel, primary screen, cell-based, thallium flux, high-throughput; Potassium voltage-gated channel subfamily KQT member 1 (Homo sapiens), P51787; CHO-K1 KCNQ1, thallium flux FluxOR fluorescence; hits give high values; B-score at 10 µM; hit rate 0.35% among 310,000; AID 2648, 2010;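 active = fluorescence ratio B-score, a plate-corrected score, at least three library SD, with initial intensity B-score within 5 SD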
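Schedule – 37 °C overnight plating, 90-min dark dye load, 20-min compound pretreatment · System – stable KCNQ1 CHO-K1 line · Probe or stimulus – thallium- and potassium-containing depolarizing buffer · Measured by – kinetic FluxOR fluorescence, 10 s baseline plus 110 s post-stimulus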
KCNK3 inh: human KCNK3 channel inhibitors, primary screen, CHO cells, FluxOR thallium flux, B-score; Potassium channel subfamily K member 3 (Homo sapiens), O14649; FluxOR fluorescence; hits give low values; B-score at 10 µM; hit rate 0.84% among 340,000; AID 602410, 2012;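 active = B-score under library mean minus 4 SD, starting fluorescence ratio at most library mean plus 5 SD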;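 note: more negative B-score means stronger inhibition of thallium flux through KCNK3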
Cl transport mod: KCC2 cotransporter modulators, thallium flux, primary screen, cell-based, HEK293 KCC2, FluoZin-2 fluorescence, MLSMR; Solute carrier family 12 member 5 (Homo sapiens), Q9H2X9; KCC2 cells, thallium flux FluoZin-2 fluorescence; B-score of Tl+ flux slope (higher = more flux/activation; lower = inhibition) at 10 µM; hit rate 2.2% among 190,000; AID 1456, 2008;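 active = thallium flux slope and its plate-corrected score both differing from the plate sample mean at a set confidence after two filtering rounds, in either direction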;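 note: slope of fluorescence scaled to starting intensity during 10 to 20 s after thallium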
hERG protect: hERG rescue from dofetilide block, primary screen, cell-based, CHO-hERG, FluxOR thallium flux, dofetilide IC70; dofetilide IC70 present; Voltage-gated inwardly rectifying potassium channel KCNH2 (Homo sapiens), Q12809; hit rate 0.51% among 310,000; AID 1511, 2009; activation (rescue from dofetilide block), less the hit threshold, % at 10 µM;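 active = activation above the mean of controls blocked by dofetilide plus 5 SD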;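 note: thallium influx through hERG after potassium depolarization seen as dye fluorescence rise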
KCNK9 inh conf: KCNK9 potassium channel inhibitors, confirmation, HEK293 cells, thallium flux, duplicate | shares compounds with KCNK9 block | FluxOR thallium flux fluorescence | inhibition, % at 10 µM | hit rate 43% among 4,900;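 active = thallium signal inhibited by more than 5 SD of the compound-free buffer control wells, on both duplicate plates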;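 note: 0% = assay buffer control wells without compound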
Kir2-1 spec: mouse Kir2.1 channel inhibition, confirmation, selectivity assay for KCNK9 modulator project, cell-based, HEK293, thallium flux; Kir2.1 cells, FluxOR thallium flux fluorescence; AID 492993, 2010; shares compounds with KCNK9 block; hit rate 4% among 4,900; inhibition, % at 10 µM;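 active = thallium signal drop more than 5 SD beyond the mean of the no-compound control wells, seen in both duplicate plates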;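 note: signal is fluorescence rise after thallium addition divided by baseline fluorescence; plate controls were assay buffer only for no effect and full block by chlorpromazine control for full effect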
Target sequence (P35561 whole entry, looked up): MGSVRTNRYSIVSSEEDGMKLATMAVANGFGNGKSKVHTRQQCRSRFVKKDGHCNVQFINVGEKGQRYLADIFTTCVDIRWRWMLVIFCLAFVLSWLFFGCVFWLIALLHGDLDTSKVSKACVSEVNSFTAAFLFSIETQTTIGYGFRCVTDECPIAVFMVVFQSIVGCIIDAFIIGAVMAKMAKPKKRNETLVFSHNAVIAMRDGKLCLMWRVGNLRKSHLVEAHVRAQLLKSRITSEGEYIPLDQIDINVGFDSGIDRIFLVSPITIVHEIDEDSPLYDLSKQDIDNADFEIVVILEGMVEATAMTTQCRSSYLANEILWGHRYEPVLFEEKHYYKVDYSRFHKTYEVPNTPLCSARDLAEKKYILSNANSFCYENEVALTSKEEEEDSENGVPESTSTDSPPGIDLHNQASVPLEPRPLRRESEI
HEK293 Tl ctr: thallium flux in non-induced HEK293 cells, confirmation, counter-screen for KCNK9 inhibitor project, cell-based, second counter screen, non-induced KCNK9-HEK293. FluxOR thallium flux. hit rate 40% among 4,900. AID 492997, 2010. inhibition, % at 10 µM. shares compounds with KCNK9 block;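 active = thallium signal drop beyond 5 SD of the untreated control mean, on both duplicate plates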;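 note: plate controls were buffer only IC0 wells for no effect and SID17386958 at its maximal inhibitory level for full effect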
Numbers without * were called inactive; i = inactive; . = no result given.

SMILES	KCNK9 block	KCNQ1 block	KCNQ1 pot	KCNK3 inh	Cl transport mod	hERG protect	KCNK9 inh conf	Kir2-1 spec	HEK293 Tl ctr
CC1CCc2c(sc3nn[nH]c(=O)c23)C1 (stereo not drawn)	i	i	i	i	-0.176	-9.8	.	.	.
Cc1ccc(-c2csc3nc(SCC(=O)N(C)C)n(Cc4ccccc4)c(=O)c23)cc1	-9.51*	i	i	i	-1.57	-13.5	49.5%*	i	28.0%*
O=C(NC(=S)NCCc1ccccc1)c1ccco1	i	i	i	i	.	-3.2	.	.	.
Cc1ccc(Sc2nnc(-c3ccccc3)cc2C#N)cc1	i	i	i	i	-0.00936	-14.8	.	.	.
O=C1/C(=C\c2ccccc2)SC(=S)N1CCC(=O)N1CCCCC1CCO (stereo not drawn)	i	i	i	i	.	-9.6	.	.	.
O=C(Nc1ccnn1C1CCN(Cc2ccc(CO)o2)CC1)c1ccccc1	i	i	i	i	.	-12.2	.	.	.
CC1=NN(C(=O)COc2ccc(C)c(C)c2)C(O)(c2ccc(Cl)cc2)C1 (stereo not drawn)	-13.8*	i	i	i	0.182	-5.1	50.0%*	i	35.0%*
COc1ccccc1/C=C/CN1CCN(c2ccccc2)CC1	i	i	i	i	-0.132	-6.2	i	i	i
CS(=O)(=O)c1ccc(Cl)c(NC(=O)CCN2C(=O)NC3(CCCC3)C2=O)c1	.	.	.	i	.	.	.	.	.
O=C(CCNc1cc(Cl)cc(Cl)c1)c1cccs1	-8.73*	i	i	i	.	-16.6	i	i	38.5%*
CC(=O)c1ccc(S(=O)(=O)Nc2c(C)nn(C)c2C)cc1	.	.	.	i	.	.	.	.	.
Cc1cc(C)cc(C(=O)N2CCCCC2)c1	.	.	.	i	.	.	.	.	.
COc1ccc(CNCCc2ccccc2)cc1OCC(N)=O	i	i	i	i	.	-6.1	.	.	.
CC1(c2ccccc2)NC(=O)N(CC(=O)N(c2ccccc2)C2CCS(=O)(=O)C2)C1=O (stereo not drawn)	.	.	.	i	.	.	.	.	.
O=S(=O)(c1cccc2nsnc12)N1CCN(Cc2ccccc2)CC1	i	i	i	i	.	-8.0	i	i	i
COc1ccc(NC(=O)C2CCN(S(=O)(=O)c3ccc4c(c3)NC(=O)C(C)S4)CC2)cc1 (stereo not drawn)	i	i	i	i	.	-4.7	.	.	.
CCCN(CC1CCCO1)C(=O)CCc1nnc(CCc2ccc(OC)cc2)o1 (stereo not drawn)	i	i	i	i	.	-8.6	.	.	.
O=C1CCCCC1Nc1ccc(Br)cc1 (stereo not drawn)	.	.	.	i	.	.	.	.	.
O=C(Cc1cccs1)N1CCC(c2nc3c(nnn3Cc3ccccc3)c(=O)[nH]2)CC1	i	i	i	i	.	-11.7	.	.	.

Bioassay records (PubChem)
